Data on 23 molecules can be found in ChEMBL document CHEMBL4033622, “Synthesis and the interaction of 2-(1H-pyrazol-4-yl)-1H-imidazo[4,5-f][1,10]phenanthrolines with telomeric DNA as lung cancer inhibitors” (Eur J Med Chem, 2017).

Broadly, the IC50 is the concentration that inhibits the measured activity by half. Higher therefore signals a need for much substance. One may read the ΔTm as the change in melting temperature against a reference sample. In general, GI50 refers to the concentration that inhibits growth by half. Low readings indicate greater sensitivity of the cells, high ones lower sensitivity of the cells.

Active and inactive are the calls of the source. No cut-off for these calls is given here.

Experiment [1] has as its system A549. The experiment in a line: Cytotoxicity against human A549 cells assessed as cell growth inhibition at 10 uM after 36 hrs by CCK8 assay. The format is functional, cell-based.
A short description of experiment [2]: Selectivity index, ratio of IC50 for human MRC5 cells to IC50 for human A549 cells. The format is functional.
Experiment [3] deals with A549. The experiment in a line: Cytotoxicity against human A549 cells after 36 hrs by CCK8 assay. The settings on record: A549, 36 h. It is filed as functional, cell-based.
The species entered for experiment [4] is Homo sapiens. In words: Binding affinity to human telomeric 26 mutated DNA up to 40 uM after 24 hrs by SYGR gold staining based electrophoretic mobility shift assay. (A gel shift assay detects complexes by their altered migration in electrophoresis.)
For experiment [5], the species on record is Homo sapiens. The experiment in a line: Binding affinity to human telomeric 26 G-quadruplex DNA up to 20 uM after 24 hrs by SYBR gold staining based electrophoretic mobility shift assay.
The subject of experiment [6] is A549. The experiment in a line: Anti-migratory activity against human A549 cells assessed as […] at 0.2 uM after 48 hrs by wound healing assay relative to control. The format is functional. The settings on record: A549, 48 h. In a few lines:
(§1)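 A549 monolayer seeded at 1 × 10⁵ cells/mL and grown 24 h, then scratched with a pipette tip. Compounds were added and cells kept 48 h in serum-free medium, then photographed. Migration distance was measured against lines fitted to the wound edges, with three points per plate. Inhibition (%) = (1 − D_drug/D_control) × 100. Mean ± SD of three independent experiments in triplicate.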

For experiment [7], the species on record is Homo sapiens. In words: Binding affinity to human telomeric 26 double stranded DNA up to 40 uM after 24 hrs by SYBR gold staining based electrophoretic mobility shift assay.
Experiment [8] is filed under the species Homo sapiens. The experiment in a line: Binding affinity to human telomeric 26 G-quadruplex DNA assessed as change in melting temperature at drug/DNA ratio of 1:10 by UV spectrophotometry (reference value: 39.34 degC).
In experiment [9] the test system is A549. In words: Anti-migratory activity against human A549 cells assessed as […] at 0.1 uM after 48 hrs by wound healing assay relative to control. The format is functional. The settings on record: A549, 48 h. In a few lines: as §1
The test system of experiment [10] is MRC5. The experiment in a line: Cytotoxicity against human MRC5 cells after 36 hrs by CCK8 assay. The settings on record: MRC5, 36 h. It is filed as cell-based. A general note: Tetrazolium dyes change colour on reduction, which living cells bring about.
In experiment [11] the test system is A549. The experiment in a line: Anti-migratory activity against human A549 cells assessed as […] at 0.05 uM after 48 hrs by wound healing assay relative to control. The format is functional. The settings on record: A549, 48 h. In a few lines:
as §1

Experiment [12] is filed under the species Homo sapiens. In words: Binding affinity to human telomeric 26 G-quadruplex DNA after 24 hrs by SYBR gold staining based electrophoretic mobility shift assay.
Experiment [13] has as its system A549. The experiment in a line: Cytotoxicity against human A549/ATCC cells after 48 hrs by sulforhodamine B assay. The settings on record: A549, 48 h. The format is functional, cell-based.

In the case of `Cc1ccc(-c2nn(-c3ccc([N+](=O)[O-])cc3[N+](=O)[O-])cc2-c2nc3c4cccnc4c4ncccc4c3[nH]2)cc1`, in experiment [1], the “growth inhibition (GI)” value was “Active”.
Same read-out and setting: as for `Cc1ccc(-c2nn(CCCN(C)C)cc2-c2nc3c4cccnc4c4ncccc4c3[nH]2)cc1`, the entry is “Active”; as for `Cn1cc(-c2nc3c4cccnc4c4ncccc4c3[nH]2)c(-c2ccc(F)cc2)n1`, “Active”.
Take `O=[N+]([O-])c1ccc(-n2cc(-c3nc4c5cccnc5c5ncccc5c4[nH]3)c(-c3ccc(Br)cc3)n2)c([N+](=O)[O-])c1`: the “growth inhibition (GI)” value in experiment [1] is “Active”.
For the molecule `Nc1ccc(-n2cc(-c3nc4c5cccnc5c5ncccc5c4[nH]3)c(-c3ccc(Br)cc3)n2)nn1`, the “growth inhibition (GI)” value in experiment [1] is “Active”.
On to `Cn1cc(-c2nc3c4cccnc4c4ncccc4c3[nH]2)c(-c2ccc(Br)cc2)n1`, for which the “growth inhibition (GI)” value in experiment [1] is “Active”.
On to `Brc1ccc(-c2nc3c4cccnc4c4ncccc4c3[nH]2)cc1`, for which the “Ratio IC50” value in experiment [2] came out at 4.07. The “growth inhibition (GI)” value in [1] is “Active”. Moreover, the IC50 came to 1.69 µM in experiment [3] and 6.88 µM in [10]. In addition, the outcome in experiment [4], in experiment [5] and in experiment [7] was inactive. Further, the inhibition of growth at 0.2 µM in [6] was 56.1%. The ΔTm in [8] was 11 °C. In addition, the inhibition of growth at 0.1 µM in experiment [9] stood at 23.7%. In experiment [11], the inhibition of growth at 0.05 µM is 16.1%.
As for `Clc1ccc(-c2n[nH]cc2-c2nc3c4cccnc4c4ncccc4c3[nH]2)cc1`, the “growth inhibition (GI)” value in [1] is “Active”.
Same read-out and setting: under `Cc1ccc(-c2nn(C)cc2-c2nc3c4cccnc4c4ncccc4c3[nH]2)cc1` stands “Active”.
On to `Clc1ccc(-c2nn(Cc3ccccc3)cc2-c2nc3c4cccnc4c4ncccc4c3[nH]2)cc1`, for which the “Ratio IC50” value in [2] is listed as 2. The “growth inhibition (GI)” value in experiment [1] is “Active”. Besides, the IC50 worked out at 2.08 µM in experiment [3] and 4.17 µM in experiment [10]. For the same molecule, the outcome in experiment [5] was inactive. Also, the inhibition of growth at 0.2 µM in experiment [6] is 94.4%. The thermal shift (ΔTm) in [8] turned out to be 13.5 °C. In addition, the inhibition of growth at 0.1 µM in experiment [9] stood at 54.2%. Besides, the inhibition of growth at 0.05 µM in experiment [11] was 24.7%.
Consider `Cn1cc(-c2nc3c4cccnc4c4ncccc4c3[nH]2)c(-c2ccc(Cl)cc2)n1`, for which the “growth inhibition (GI)” value in experiment [1] was “Active”.
Still for that read-out and setting: as for `O=[N+]([O-])c1ccc(-n2cc(-c3nc4c5cccnc5c5ncccc5c4[nH]3)c(-c3ccc(F)cc3)n2)c([N+](=O)[O-])c1`, the entry is “Active”.
As for `Cc1ccc(-c2n[nH]cc2-c2nc3c4cccnc4c4ncccc4c3[nH]2)cc1`, in experiment [1], the “growth inhibition (GI)” value was “Active”.
The same measure, in the same setting: as for `O=[N+]([O-])c1ccc(-n2cc(-c3nc4c5cccnc5c5ncccc5c4[nH]3)c(-c3ccc(Cl)cc3)n2)c([N+](=O)[O-])c1`, the entry is “Active”; as for `CN(C)CCCn1cc(-c2nc3c4cccnc4c4ncccc4c3[nH]2)c(-c2ccc(Br)cc2)n1`, “Active”.
Take `Brc1ccc(-c2nn(Cc3ccccc3)cc2-c2nc3c4cccnc4c4ncccc4c3[nH]2)cc1`: the “Ratio IC50” value in experiment [2] came to 2.58. In addition, in experiment [1], the “growth inhibition (GI)” value was “Active”. Moreover, the IC50 in [3] came to 1.48 µM; in experiment [10] it was 3.83 µM. Besides, the outcome in experiment [4] and in experiment [7] was inactive. Moreover, in [5], the outcome was Active. For the same molecule, in experiment [6], the inhibition of growth at 0.2 µM came to 98.4%. For the same molecule, the ΔTm in [8] amounted to 20.5 °C. Moreover, in experiment [9], the inhibition of growth at 0.1 µM was found to be 78.8%. Also, the Activity entry in [12] was “Dose-dependent effect”. In experiment [11], the inhibition of growth at 0.05 µM amounted to 48.3%.
For `Fc1ccc(-c2n[nH]cc2-c2nc3c4cccnc4c4ncccc4c3[nH]2)cc1`, the “growth inhibition (GI)” value in experiment [1] is “Active”.
Same read-out and setting: under `Brc1ccc(-c2n[nH]cc2-c2nc3c4cccnc4c4ncccc4c3[nH]2)cc1` stands “Active”.
Regarding `Oc1cn(-c2ccc(Cl)cc2)nc1-c1n[nH]c(=S)n1-c1ccc(F)cc1`, in experiment [13], halving of growth (GI50) required 13.2 µM.
Take `CN(C)CCCn1cc(-c2nc3c4cccnc4c4ncccc4c3[nH]2)c(-c2ccc(Cl)cc2)n1`: the “growth inhibition (GI)” value in experiment [1] was “Active”.
Regarding `Fc1ccc(-c2nn(Cc3ccccc3)cc2-c2nc3c4cccnc4c4ncccc4c3[nH]2)cc1`, the “Ratio IC50” value in experiment [2] worked out at 2.13. For the same molecule, in experiment [1], the “growth inhibition (GI)” value is “Active”. Besides, the IC50 came to 1.78 µM in [3] and 3.8 µM in [10]. Further, in experiment [5], the outcome was inactive. Also, the inhibition of growth at 0.2 µM in [6] was 93.3%. Also, in experiment [8], the ΔTm is 12.4 °C. The inhibition of growth at 0.1 µM in experiment [9] is 86.6%. Besides, the inhibition of growth at 0.05 µM in experiment [11] was 34.5%.
For `CN(C)CCCn1cc(-c2nc3c4cccnc4c4ncccc4c3[nH]2)c(-c2ccc(F)cc2)n1`, the “growth inhibition (GI)” value in [1] was “Active”.
`Cc1ccc(-c2nn(Cc3ccccc3)cc2-c2nc3c4cccnc4c4ncccc4c3[nH]2)cc1`: the “Ratio IC50” value in experiment [2] turned out to be 1.73. Also, the “growth inhibition (GI)” value in experiment [1] was “Active”. Moreover, the IC50 in [3] is 2.75 µM; in [10], 4.76 µM. Also, in [5], the result was inactive. Further, the inhibition of growth at 0.2 µM in [6] is 85.8%. Moreover, in experiment [8], the ΔTm came out at 16.3 °C. For the same molecule, the inhibition of growth at 0.1 µM in [9] came out at 54.6%. Also, the inhibition of growth at 0.05 µM in experiment [11] was determined as 16.3%.
